Laboratory results taken from ChEMBL document CHEMBL1156706, “Structure-activity relationships of novel heteroaryl-acrylonitriles as cytotoxic and antibacterial agents” (Eur J Med Chem, 2008).
Values after ≈ are worked out from the molar mass of the structure shown. Active and inactive are the calls of the source. The calls are words filed in the database; no cut-off is given here.

How the values were obtained:
Enterococcus hirae = assay: Antibacterial activity against Enterococcus hirae NCTC 10541 after 24 hrs; format: functional, organism-based; conditions: NCTC 10541, 24 h
How it was run: (§1)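 Overnight culture diluted in Mueller–Hinton broth to 10^5 CFU/ml. Compounds dissolved in DMSO and diluted twofold in broth over 0.24–62.5 […]. Tubes inoculated and incubated 24 h at 37 °C. MIC taken as the lowest concentration with no visible growth. Clear tubes were subcultured onto Mueller–Hinton agar, and MBC was taken as the minimal concentration killing the organisms after 24 h.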

RT-4 = assay: Cytotoxicity against human RT4 cells after 96 hrs by microtiter assay; format: functional, cell-based; conditions: RT-4, 96 h
How it was run: (§2)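 DSMZ cell lines in RPMI 1640 with 10% FCS. DMF stocks diluted 1000-fold into medium. Continuous exposure 96 h at 37 °C, 5% CO2. Adherent cells stained with crystal violet. IC50 (50% growth inhibition vs untreated control) obtained by least-squares fitting of dose–response curves, averaging 2–5 independent determinations.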

RT-112 = assay: Cytotoxicity against human RT112 cells after 96 hrs by microtiter assay; format: functional, cell-based; conditions: RT-112, 96 h; how it was run: as §2
DAN-G = assay: Cytotoxicity against human DAN-G cells after 96 hrs by microtiter assay; format: functional, cell-based; how it was run: as §2
SISO = assay: Cytotoxicity against human SISO cells after 96 hrs by microtiter assay; format: functional, cell-based; how it was run: as §2
HL-60 [1] = assay: Cell cycle arrest in human HL60 cells assessed as accumulation at G2/M phase at 0.15 uM after 72 hrs by FACS relative to untreated control; format: functional, cell-based
How it was run: (§3)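 Unsynchronized HL-60 cells treated 24 or 72 h across 0.03–1 µM. Cells fixed in 70% ice-cold ethanol and DNA stained with propidium iodide. Fractions in G0/G1, S and G2/M quantified by flow cytometry and compared with untreated control.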

HL-60 [2] = assay: Cell cycle arrest in human HL60 cells assessed as accumulation at G2/M phase at 0.3 uM after 72 hrs by FACS relative to untreated control; format: functional, cell-based; how it was run: as §3
[3] = Cytotoxicity against human KYSE70 cells after 96 hrs by microtiter assay; format: functional, cell-based; conditions: KYSE-70, 96 h; how it was run: as §2
YAPC = assay: Cytotoxicity against human YAPC cells after 96 hrs by microtiter assay; format: functional, cell-based; how it was run: as §2
KYSE-510 = assay: Cytotoxicity against human KYSE510 cells after 96 hrs by microtiter assay; format: functional, cell-based; conditions: KYSE-510, 96 h; how it was run: as §2
MCF7 = assay: Cytotoxicity against human MCF7 cells after 96 hrs by microtiter assay; format: functional, cell-based; conditions: MCF7, 96 h; how it was run: as §2
[4] = test system: Staphylococcus epidermidis; assay: Antibacterial activity against Staphylococcus epidermis NCTC 14990 after 24 hrs; format: functional, organism-based; conditions: NCTC 14990, 24 h; how it was run: as §1
[5] = Cytotoxicity against human KYSE520 cells after 96 hrs by microtiter assay; format: functional, cell-based; conditions: KYSE-520, 96 h; how it was run: as §2
A-427 = assay: Cytotoxicity against human A427 cells after 96 hrs by microtiter assay; format: functional, cell-based; conditions: A-427, 96 h; how it was run: as §2
HL-60 [6] = assay: Cell cycle arrest in human HL60 cells assessed as accumulation at G0/G1 phase at 0.15 uM after 72 hrs by FACS relative to untreated control; format: functional, cell-based; how it was run: as §3
HL-60 [7] = assay: Cell cycle arrest in human HL60 cells assessed as accumulation at G0/G1 phase at 0.3 uM after 72 hrs by FACS relative to untreated control; format: functional, cell-based; how it was run: as §3
HL-60 [8] = assay: Cell cycle arrest in human HL60 cells assessed as accumulation at G0/G1 and G2/M phases at 0.15 uM after 72 hrs by FACS relative to untreated control
HL-60 [9] = assay: Cell cycle arrest in human HL60 cells assessed as accumulation at G0/G1 and G2/M phases at 0.3 uM after 72 hrs by FACS relative to untreated control
5637 = assay: Cytotoxicity against human 5637 cells after 96 hrs by microtiter assay; format: functional, cell-based; conditions: Homo sapiens, 5637, 96 h; how it was run: as §2
[10] = Cytotoxicity against human LCLC-103H cells after 96 hrs by microtiter assay; format: functional, cell-based; how it was run: as §2
Staphylococcus aureus = assay: Antibacterial activity against Staphylococcus aureus NCTC 4163 after 24 hrs; format: functional, organism-based; conditions: NCTC 4163, 24 h; how it was run: as §1

Compound: N#C/C(=C\c1ccc([N+](=O)[O-])s1)c1nc2ccccc2[nH]1
- MIC (Enterococcus hirae): > 210 µM
- IC50 (RT-4): 530 nM
- IC50 (RT-112): 440 nM
- IC50 (DAN-G): 600 nM
- IC50 (SISO): 480 nM
- Activity (HL-60 [1]): Active
- Activity (HL-60 [2]): Active
- IC50 [3]: 190 nM
- IC50 (YAPC): 210 nM
- IC50 (KYSE-510): 400 nM
- IC50 (MCF7): 260 nM
- MIC [4]: 3.2 µM (≈ 0.948 µg/mL)
- IC50 [5]: 130 nM
- IC50 (A-427): 150 nM
- Activity (HL-60 [6]): Active
- Activity (HL-60 [7]): Active
- Activity (HL-60 [8]): Active
- Activity (HL-60 [9]): Active
- IC50 5637: 190 nM
- IC50 [10]: 210 nM
- MIC (Staphylococcus aureus): 6.4 µM (≈ 1.9 µg/mL)
